Consider 16 molecules from ChEMBL document CHEMBL4038265, “Antiprotozoal Activity-Based Profiling of a Dichloromethane Extract from Anthemis nobilis Flowers” (J Nat Prod, 2017).

For one data set, the system named is Leishmania donovani. Put plainly: Antiprotozoal activity against amastigote form of Leishmania donovani MHOM/ET/67/L82 after 72 hrs by Alamar Blue assay. The data set is classed as functional. The note with it: MHOM/ET/67/L82, 72 h.
The subject of data set [1] is Trypanosoma brucei rhodesiense. Put plainly: Antiprotozoal activity against bloodstream form of Trypanosoma brucei rhodesiense STIB900 after 72 hrs by Alamar Blue assay. As to conditions: STIB900, 72 h. It counts as functional.
The subject of the next data set is L6. As to the kind of experiment: Cytotoxicity against rat L6 cells after 72 hrs by Alamar Blue assay. The data set is classed as cell-based. The note with it: L6, 72 h. In a few lines: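 Rat L6 cytotoxicity IC50 values (μM) are averages of three independent assays.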
A further data set concerns Plasmodium falciparum. Put plainly: Antiprotozoal activity against erythrocytic stage of Plasmodium falciparum NF54 after 48 hrs by [3H]- hypoxanthine incorporation assay. The data set is classed as functional.
The nature of data set [2]: Selectivity index, ratio of IC50 for rat L6 cells to IC50 for erythrocytic stage of Plasmodium falciparum NF54. The data set is classed as toxicity. As to conditions: read-out: Ratio IC50.
Another data set deals with Trypanosoma cruzi. Put plainly: Antiprotozoal activity against Trypanosoma cruzi Tulahuen C4 infected in rat L6 cells after 96 hrs by beta-galactosidase reporter gene assay. It counts as functional, cell-based. The note with it: Tulahuen C4, L6, 96 h.
The nature of data set [3]: Selectivity index, ratio of IC50 for rat L6 cells to IC50 for bloodstream form of Trypanosoma brucei rhodesiense STIB900. It counts as toxicity. As to conditions: read-out: Ratio IC50.
Data set [4] in a line: Selectivity index, ratio of IC50 for rat L6 cells to IC50 for amastigote form of Leishmania donovani MHOM/ET/67/L82. It counts as toxicity. As to conditions: read-out: Ratio IC50.
Data set [5] in a line: Selectivity index, ratio of IC50 for rat L6 cells to IC50 for Trypanosoma cruzi Tulahuen C4. The data set is classed as toxicity. The note with it: read-out: Ratio IC50.

Structures are written as SMILES.

As to `C=C(C[C@H](OC(=O)/C(C)=C\C)[C@@H]1C(=C)C(=O)O[C@H]1/C=C(\C)C=O)C(C)=O`, the IC50 in the data set with Leishmania donovani amounted to 0.38 µM; in data set [1] it was 0.42 µM; in the data set with L6, 1.8 µM; with Plasmodium falciparum, 2 µM; with Trypanosoma cruzi, 5 µM. The selectivity ratio in [2] was 0.9; in data set [3], 4.3; in data set [4], 4.7; in data set [5], 0.3.

Regarding `C=C1C(=O)O[C@H]2/C=C(/C)[C@@H](O)C[C@H](O)C(=C)C[C@H](OC(=O)/C(C)=C\C)[C@@H]12`, the IC50 with Leishmania donovani was 13.2 µM; in data set [1], 0.61 µM; with L6, 5.1 µM; in the data set with Plasmodium falciparum it was 7.8 µM; in the data set on Trypanosoma cruzi, 29.3 µM. Moreover, the selectivity ratio was determined as 0.6 in [2], 8.3 in data set [3], 0.4 in data set [4] and 0.2 in data set [5].

With `C=C1C[C@H](OC(=O)/C(C)=C\C)[C@H]2C(=C)C(=O)O[C@H]2/C=C(/C)[C@@H](O)CC1=O`, the IC50 in the data set with Leishmania donovani is 0.5 µM; in data set [1], 0.4 µM; in the data set on L6, 1.5 µM; with Plasmodium falciparum it was 1.9 µM; with Trypanosoma cruzi, 2.8 µM. In addition, the selectivity ratio is 0.8 in [2], 3.9 in data set [3], 3.1 in [4] and 0.5 in [5].

As to `C=C1C(=O)O[C@H]2/C=C(/C)[C@@H](O)C[C@@H](O)/C(C)=C\[C@H](OC(=O)/C(C)=C\C)[C@@H]12`, the IC50 in the data set on Leishmania donovani was 8.4 µM; in [1], 1.4 µM; in the data set with L6, 5.3 µM; with Plasmodium falciparum it was 9.6 µM; with Trypanosoma cruzi, 26.1 µM. Besides, the selectivity ratio turned out to be 0.5 in [2], 3.9 in data set [3], 0.6 in data set [4] and 0.2 in data set [5].

Consider `C=C1C(=O)O[C@H]2/C=C(/C)[C@@H](O)C/C=C(\C=O)C[C@H](OC(=O)/C(C)=C\C)[C@@H]12`, for which the IC50 in the data set with Leishmania donovani amounted to 1.6 µM; in [1] it was 0.4 µM; in the data set on L6, 1.8 µM; in the data set on Plasmodium falciparum, 1.9 µM; with Trypanosoma cruzi, 9.8 µM. The selectivity ratio in data set [2] was determined as 0.9; in data set [3], 3.9; in data set [4], 1.1; in data set [5], 0.2.

For `C=C1C(=O)O[C@H]2/C=C(/C)[C@@H](O)C[C@H](O)C(=C)C[C@H](OC(=O)/C(C)=C/C)[C@@H]12`, the IC50 in the data set on Leishmania donovani is 5.3 µM; in data set [1], 0.36 µM; with L6, 5.1 µM; with Plasmodium falciparum, 6.2 µM; in the data set with Trypanosoma cruzi it was 26.7 µM. Also, the selectivity ratio in [2] amounted to 0.8; in data set [3], 14.1; in data set [4] it was 1; in data set [5] it was 0.2.

As to `C=C1C(=O)O[C@@H]2/C=C(/C)[C@@H]3C[C@H](O)[C@@](CO)(C[C@H](OC(=O)/C(C)=C\C)[C@@H]12)O3`, the IC50 in the data set on Leishmania donovani is 9.8 µM; in [1] it was 0.08 µM; in the data set with L6, 5.1 µM; with Plasmodium falciparum, 4.7 µM; in the data set with Trypanosoma cruzi, 37.3 µM. The selectivity ratio in data set [2] came to 1.1; in data set [3], 63.1; in data set [4] it was 0.5; in [5], 0.1.

Regarding `C=C(C)C(=O)O[C@H]1C/C(C)=C/C[C@H](O)/C(C)=C\[C@@H]2OC(=O)C(=C)[C@@H]21`, the figures for the IC50 (in data set [1]; in the data set on L6; in the data set with Trypanosoma cruzi) were 4.6 µM, 28.2 µM and 4.2 µM, respectively. For the same molecule, the selectivity ratio in [3] and in data set [5] was 6.1 throughout.

Regarding `C=C1C(=O)O[C@H]2/C=C(/C)[C@@H](O)C[C@@H]3O[C@]3(C)C[C@H](OC(=O)/C(C)=C/C)[C@@H]12`, the IC50 amounted to 2.7 µM in the data set on Leishmania donovani; 1.2 µM in data set [1]; 5.3 µM in the data set with L6; 3 µM in the data set with Plasmodium falciparum; 7.3 µM with Trypanosoma cruzi. Also, the selectivity ratio stood at 1.8 in data set [2], 4.5 in [3], 1.9 in [4] and 0.7 in [5].

In the case of `C=C1C(=O)O[C@H]2/C=C(/C)[C@H](O)C[C@H](O)C(=C)C[C@H](OC(=O)/C(C)=C\C)[C@@H]12`, the IC50 in the data set on Leishmania donovani turned out to be 23 µM; in data set [1], 0.88 µM; in the data set with L6 it was 7.3 µM; in the data set with Plasmodium falciparum, 7.9 µM; in the data set with Trypanosoma cruzi it was 31.1 µM. The selectivity ratio in data set [2] was found to be 0.9; in data set [3], 8.3; in data set [4], 0.3; in [5] it was 0.2.

Consider `C=C1C(=O)O[C@H]2[C@H]1[C@@H](OC(=O)/C(C)=C\C)CC(=C)[C@@H]1C=C[C@@](C)(O)[C@H]21`, for which the IC50 in the data set with Leishmania donovani is 0.8 µM; in [1], 1.3 µM; in the data set with L6, 5.8 µM; with Plasmodium falciparum it was 8.5 µM; with Trypanosoma cruzi it was 10.9 µM. The selectivity ratio came to 0.68 in [2], 4.4 in data set [3], 7.2 in data set [4] and 0.6 in data set [5].

For `C=C1C(=O)O[C@@H](/C=C(\C)C=O)[C@@H]1[C@H](/C=C(/C)C(C)=O)OC(=O)/C(C)=C\C`, the IC50 amounted to 0.5 µM in the data set with Leishmania donovani; 1.2 µM in data set [1]; 5.2 µM with L6; 2.2 µM in the data set with Plasmodium falciparum; 11.3 µM in the data set with Trypanosoma cruzi. Besides, the selectivity ratio in data set [2] came out at 2.3; in [3], 4.3; in data set [4], 11.2; in data set [5] it was 0.5.

`C=C1C(=O)O[C@H]2/C=C(/C)[C@@H](O)C/C=C(\C)C[C@H](OC(=O)/C(C)=C\C)[C@@H]12`: the IC50 in the data set with Leishmania donovani was determined as 2.7 µM; in data set [1] it was 2.1 µM; with L6, 4.9 µM; with Plasmodium falciparum, 3.1 µM; with Trypanosoma cruzi, 11.3 µM. The selectivity ratio in [2] was determined as 1.6; in data set [3], 2.4; in data set [4], 1.8; in data set [5], 0.4.

Regarding `O=C(Cn1ccnc1[N+](=O)[O-])NCc1ccccc1` [BENZNIDAZOLE], in the data set with Trypanosoma cruzi, half-maximal inhibition (IC50) required 2 µM.

`CCCCCCCCCCCCCCCCOP(=O)([O-])OCC[N+](C)(C)C` [MILTEFOSINE] registered an IC50 in the data set on Leishmania donovani of 0.13 µM. This counts as sub-micromolar.

`COc1cc([C@@H]2c3cc4c(cc3[C@H](O)[C@H]3COC(=O)[C@H]23)OCO4)cc(OC)c1OC` [PODOFILOX]: in the data set with L6, the concentration for half-maximal inhibition (IC50) worked out at 0.016 µM.
